Results as given in ChEMBL document CHEMBL3397016, “SAR-studies of γ-secretase modulators with PPARγ-agonistic and 5-lipoxygenase-inhibitory activity for Alzheimer's disease” (Bioorg Med Chem Lett, 2015).
The source made the active and inactive calls. The calls are words filed in the database; no cut-off is given here.

Tests used:
[1] = biological target: T1, Prostaglandin G/H synthase 1 (Ovis aries) (UniProt P05979); test: Inhibition of ovine COX1-mediated 12-HHT formation assessed as remaining activity at 10 uM preincubated for 5 mins before arachidonic acid addition by HPLC analysis
T1 sequence (whole entry): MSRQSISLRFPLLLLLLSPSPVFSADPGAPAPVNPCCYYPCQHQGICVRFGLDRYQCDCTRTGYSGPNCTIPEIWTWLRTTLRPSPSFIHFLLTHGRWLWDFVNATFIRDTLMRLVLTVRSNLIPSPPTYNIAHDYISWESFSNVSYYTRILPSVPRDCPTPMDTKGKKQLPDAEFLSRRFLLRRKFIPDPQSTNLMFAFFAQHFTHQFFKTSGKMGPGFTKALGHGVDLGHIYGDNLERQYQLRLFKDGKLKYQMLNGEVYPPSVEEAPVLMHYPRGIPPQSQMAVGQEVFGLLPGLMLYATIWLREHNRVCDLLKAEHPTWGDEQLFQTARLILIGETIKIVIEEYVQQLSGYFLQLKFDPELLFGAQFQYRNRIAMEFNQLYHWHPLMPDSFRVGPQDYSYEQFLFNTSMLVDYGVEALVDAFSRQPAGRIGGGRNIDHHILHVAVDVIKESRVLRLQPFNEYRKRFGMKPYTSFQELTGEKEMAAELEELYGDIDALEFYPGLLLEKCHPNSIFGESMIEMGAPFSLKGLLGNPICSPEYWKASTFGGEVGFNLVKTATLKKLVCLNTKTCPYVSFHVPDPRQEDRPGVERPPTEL
Outline: (§1)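 Cell-free enzyme assays. Data given either as IC50 or as remaining enzyme activity at 10 µM test concentration.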

[2] = biological target: T2, Polyunsaturated fatty acid 5-lipoxygenase (Homo sapiens, UniProt P09917); test: Inhibition of 5-LO in human PMNL assessed as reduction in 5-LO product formation pre-incubated for 15 mins before addition of arachidonic acid substrate by HPLC analysis; conditions: read-out: IC50
T2 sequence (P09917 whole entry): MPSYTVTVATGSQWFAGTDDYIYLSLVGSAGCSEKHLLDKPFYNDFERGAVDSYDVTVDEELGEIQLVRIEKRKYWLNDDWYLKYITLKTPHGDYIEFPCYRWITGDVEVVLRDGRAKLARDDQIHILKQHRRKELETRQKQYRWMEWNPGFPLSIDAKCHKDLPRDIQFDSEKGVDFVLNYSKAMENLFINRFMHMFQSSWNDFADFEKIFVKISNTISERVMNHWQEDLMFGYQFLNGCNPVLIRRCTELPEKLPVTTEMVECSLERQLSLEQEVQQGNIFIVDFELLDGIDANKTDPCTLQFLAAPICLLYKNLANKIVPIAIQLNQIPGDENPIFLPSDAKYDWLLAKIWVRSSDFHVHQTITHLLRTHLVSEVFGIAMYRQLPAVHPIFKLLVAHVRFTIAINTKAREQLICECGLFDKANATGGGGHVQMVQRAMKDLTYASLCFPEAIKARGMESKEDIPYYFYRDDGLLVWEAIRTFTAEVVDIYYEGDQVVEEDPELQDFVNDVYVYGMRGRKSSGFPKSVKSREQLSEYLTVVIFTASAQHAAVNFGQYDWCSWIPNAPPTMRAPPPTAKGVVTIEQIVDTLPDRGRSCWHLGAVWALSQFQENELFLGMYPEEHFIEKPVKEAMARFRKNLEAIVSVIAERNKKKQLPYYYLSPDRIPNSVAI

[3] = biological target: T3, Peroxisome proliferator-activated receptor gamma (Homo sapiens) (UniProt P37231); test: Activation of human PPARgamma ligand binding domain expressed in COS7 cells at 6 uM by dual luciferase reporter gene assay; format: cell-based; conditions: COS-7
T3 sequence (whole entry): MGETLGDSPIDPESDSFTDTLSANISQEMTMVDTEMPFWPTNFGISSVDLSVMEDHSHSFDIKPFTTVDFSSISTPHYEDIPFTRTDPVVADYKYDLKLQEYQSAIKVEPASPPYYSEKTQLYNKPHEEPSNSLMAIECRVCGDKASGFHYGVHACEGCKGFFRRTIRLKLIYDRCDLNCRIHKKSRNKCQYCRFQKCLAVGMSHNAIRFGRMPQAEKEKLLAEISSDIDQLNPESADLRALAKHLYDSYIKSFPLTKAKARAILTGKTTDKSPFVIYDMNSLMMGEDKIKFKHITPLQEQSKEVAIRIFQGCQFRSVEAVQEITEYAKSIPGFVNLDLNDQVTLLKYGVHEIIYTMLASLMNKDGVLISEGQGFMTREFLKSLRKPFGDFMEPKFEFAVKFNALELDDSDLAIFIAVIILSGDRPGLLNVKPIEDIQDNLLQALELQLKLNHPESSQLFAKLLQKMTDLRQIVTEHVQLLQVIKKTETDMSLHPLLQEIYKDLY

[4] = Cytotoxicity against human Jurkat cells assessed as reduction in cell viability up to 30 uM after 24 to 48 hrs by MTT assay; format: cell-based; conditions: read-out: INH
[5] = biological target: T4, Prostaglandin G/H synthase 1 (Ovis aries, UniProt P05979); test: Inhibition of ovine COX1-mediated 12-HHT formation preincubated for 5 mins before arachidonic acid addition by HPLC analysis; outline: as §1
T4 sequence (P05979 whole entry): T1 sequence (whole entry)

Prostaglandin E synthase = biological target: T5, Prostaglandin E synthase (Homo sapiens, UniProt O14684); test: Inhibition of mPGES-1-mediated PGE2 formation in interleukin-1beta-stimulated human A549 microsomal membranes preincubated for 15 mins before PGH2 addition by RP-HPLC analysis
T5 sequence (O14684 whole entry): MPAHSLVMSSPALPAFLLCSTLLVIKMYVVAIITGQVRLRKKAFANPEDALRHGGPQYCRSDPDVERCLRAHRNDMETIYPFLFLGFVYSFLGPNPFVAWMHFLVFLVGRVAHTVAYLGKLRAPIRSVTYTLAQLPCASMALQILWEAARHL

[6] = biological target: T3, Peroxisome proliferator-activated receptor gamma (Homo sapiens); test: Activation of human PPARgamma ligand binding domain expressed in COS7 cells at 3 uM by dual luciferase reporter gene assay; format: cell-based; conditions: COS-7
[7] = biological target: T6, Prostaglandin G/H synthase 2 (Homo sapiens) (UniProt P35354); test: Inhibition of human recombinant COX2-mediated 12-HHT formation assessed as remaining activity at 10 uM preincubated for 5 mins before arachidonic acid addition by HPLC analysis; outline: as §1
T6 sequence (whole entry): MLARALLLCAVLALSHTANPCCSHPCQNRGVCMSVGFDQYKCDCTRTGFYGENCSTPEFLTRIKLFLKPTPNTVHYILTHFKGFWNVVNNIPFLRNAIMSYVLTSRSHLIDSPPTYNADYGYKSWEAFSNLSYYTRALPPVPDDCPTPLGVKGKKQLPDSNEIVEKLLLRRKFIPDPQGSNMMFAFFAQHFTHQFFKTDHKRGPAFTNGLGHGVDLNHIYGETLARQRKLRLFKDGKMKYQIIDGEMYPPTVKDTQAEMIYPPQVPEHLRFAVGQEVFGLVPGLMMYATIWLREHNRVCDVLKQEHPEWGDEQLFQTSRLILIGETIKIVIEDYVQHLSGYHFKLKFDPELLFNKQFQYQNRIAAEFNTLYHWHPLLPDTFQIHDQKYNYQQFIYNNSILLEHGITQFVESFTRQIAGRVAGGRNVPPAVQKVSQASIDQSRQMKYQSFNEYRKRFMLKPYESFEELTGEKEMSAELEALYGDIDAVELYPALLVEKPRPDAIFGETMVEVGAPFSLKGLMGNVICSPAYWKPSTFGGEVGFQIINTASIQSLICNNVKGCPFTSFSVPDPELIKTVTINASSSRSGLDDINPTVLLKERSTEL

Presenilin-1 [8] = biological target: T7, Presenilin-1 (Homo sapiens, UniProt P49768); test: Inhibition of wild-type human presenilin-1 stably overexpressed in CHO cells co-expressing wild-type human amyloid precursor protein assessed as inhibition of amyloid beta 42 formation after 24 hrs by ELISA; format: cell-based
Presenilin-1 [9] = biological target: T7, Presenilin-1; test: Activation of wild-type human presenilin-1 stably overexpressed in CHO cells co-expressing wild-type human amyloid precursor protein assessed as amyloid beta 38 formation after 24 hrs by ELISA; format: cell-based
[10] = biological target: T8, Prostaglandin G/H synthase 2 (Homo sapiens, UniProt P35354); test: Inhibition of human recombinant COX2-mediated 12-HHT formation preincubated for 5 mins before arachidonic acid addition by HPLC analysis; outline: as §1
T8 sequence (P35354 whole entry): T6 sequence (whole entry)

[11] = biological target: NOTCH-1 signaling (Neurogenic locus notch homolog protein 1) (Homo sapiens, UniProt P46531); test: Inhibition of NOTCH-1 signaling (unknown origin) expressed in CHO cells at 0.5 uM after 24 hrs by dual luciferase reporter gene assay; format: cell-based; conditions: CHO cells expressing NOTCH-1
Outline: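 Dual luciferase Notch reporter read-out in CHO cells. Test compounds were run at 5–50 µM. The γ-secretase inhibitor LY-411575 was run at 0.5 µM as the reference treatment.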

Gamma-secretase = test: Inhibition of CHAPSO-solubilized gamma-secretase isolated from human SH-SY5Y P2 cell membranes assessed as reduction in Abeta(1 to 42) peptide generation from recombinant C100Flag substrate by electrochemiluminescence assay
[12] = biological target: T3, Peroxisome proliferator-activated receptor gamma (Homo sapiens); test: Activation of human PPARgamma ligand binding domain expressed in COS7 cells by dual luciferase reporter gene assay relative to 1 uM pioglitazone; format: cell-based; conditions: COS-7
[13] = biological target: T9, Peroxisome proliferator-activated receptor gamma (Homo sapiens, UniProt P37231); test: Activation of human PPARgamma ligand binding domain expressed in COS7 cells by dual luciferase reporter gene assay; format: cell-based, COS-7; conditions: cos-7
T9 sequence (P37231 whole entry): T3 sequence (whole entry)

Sequence of NOTCH-1 signaling (Neurogenic locus notch homolog protein 1) (P46531 whole entry): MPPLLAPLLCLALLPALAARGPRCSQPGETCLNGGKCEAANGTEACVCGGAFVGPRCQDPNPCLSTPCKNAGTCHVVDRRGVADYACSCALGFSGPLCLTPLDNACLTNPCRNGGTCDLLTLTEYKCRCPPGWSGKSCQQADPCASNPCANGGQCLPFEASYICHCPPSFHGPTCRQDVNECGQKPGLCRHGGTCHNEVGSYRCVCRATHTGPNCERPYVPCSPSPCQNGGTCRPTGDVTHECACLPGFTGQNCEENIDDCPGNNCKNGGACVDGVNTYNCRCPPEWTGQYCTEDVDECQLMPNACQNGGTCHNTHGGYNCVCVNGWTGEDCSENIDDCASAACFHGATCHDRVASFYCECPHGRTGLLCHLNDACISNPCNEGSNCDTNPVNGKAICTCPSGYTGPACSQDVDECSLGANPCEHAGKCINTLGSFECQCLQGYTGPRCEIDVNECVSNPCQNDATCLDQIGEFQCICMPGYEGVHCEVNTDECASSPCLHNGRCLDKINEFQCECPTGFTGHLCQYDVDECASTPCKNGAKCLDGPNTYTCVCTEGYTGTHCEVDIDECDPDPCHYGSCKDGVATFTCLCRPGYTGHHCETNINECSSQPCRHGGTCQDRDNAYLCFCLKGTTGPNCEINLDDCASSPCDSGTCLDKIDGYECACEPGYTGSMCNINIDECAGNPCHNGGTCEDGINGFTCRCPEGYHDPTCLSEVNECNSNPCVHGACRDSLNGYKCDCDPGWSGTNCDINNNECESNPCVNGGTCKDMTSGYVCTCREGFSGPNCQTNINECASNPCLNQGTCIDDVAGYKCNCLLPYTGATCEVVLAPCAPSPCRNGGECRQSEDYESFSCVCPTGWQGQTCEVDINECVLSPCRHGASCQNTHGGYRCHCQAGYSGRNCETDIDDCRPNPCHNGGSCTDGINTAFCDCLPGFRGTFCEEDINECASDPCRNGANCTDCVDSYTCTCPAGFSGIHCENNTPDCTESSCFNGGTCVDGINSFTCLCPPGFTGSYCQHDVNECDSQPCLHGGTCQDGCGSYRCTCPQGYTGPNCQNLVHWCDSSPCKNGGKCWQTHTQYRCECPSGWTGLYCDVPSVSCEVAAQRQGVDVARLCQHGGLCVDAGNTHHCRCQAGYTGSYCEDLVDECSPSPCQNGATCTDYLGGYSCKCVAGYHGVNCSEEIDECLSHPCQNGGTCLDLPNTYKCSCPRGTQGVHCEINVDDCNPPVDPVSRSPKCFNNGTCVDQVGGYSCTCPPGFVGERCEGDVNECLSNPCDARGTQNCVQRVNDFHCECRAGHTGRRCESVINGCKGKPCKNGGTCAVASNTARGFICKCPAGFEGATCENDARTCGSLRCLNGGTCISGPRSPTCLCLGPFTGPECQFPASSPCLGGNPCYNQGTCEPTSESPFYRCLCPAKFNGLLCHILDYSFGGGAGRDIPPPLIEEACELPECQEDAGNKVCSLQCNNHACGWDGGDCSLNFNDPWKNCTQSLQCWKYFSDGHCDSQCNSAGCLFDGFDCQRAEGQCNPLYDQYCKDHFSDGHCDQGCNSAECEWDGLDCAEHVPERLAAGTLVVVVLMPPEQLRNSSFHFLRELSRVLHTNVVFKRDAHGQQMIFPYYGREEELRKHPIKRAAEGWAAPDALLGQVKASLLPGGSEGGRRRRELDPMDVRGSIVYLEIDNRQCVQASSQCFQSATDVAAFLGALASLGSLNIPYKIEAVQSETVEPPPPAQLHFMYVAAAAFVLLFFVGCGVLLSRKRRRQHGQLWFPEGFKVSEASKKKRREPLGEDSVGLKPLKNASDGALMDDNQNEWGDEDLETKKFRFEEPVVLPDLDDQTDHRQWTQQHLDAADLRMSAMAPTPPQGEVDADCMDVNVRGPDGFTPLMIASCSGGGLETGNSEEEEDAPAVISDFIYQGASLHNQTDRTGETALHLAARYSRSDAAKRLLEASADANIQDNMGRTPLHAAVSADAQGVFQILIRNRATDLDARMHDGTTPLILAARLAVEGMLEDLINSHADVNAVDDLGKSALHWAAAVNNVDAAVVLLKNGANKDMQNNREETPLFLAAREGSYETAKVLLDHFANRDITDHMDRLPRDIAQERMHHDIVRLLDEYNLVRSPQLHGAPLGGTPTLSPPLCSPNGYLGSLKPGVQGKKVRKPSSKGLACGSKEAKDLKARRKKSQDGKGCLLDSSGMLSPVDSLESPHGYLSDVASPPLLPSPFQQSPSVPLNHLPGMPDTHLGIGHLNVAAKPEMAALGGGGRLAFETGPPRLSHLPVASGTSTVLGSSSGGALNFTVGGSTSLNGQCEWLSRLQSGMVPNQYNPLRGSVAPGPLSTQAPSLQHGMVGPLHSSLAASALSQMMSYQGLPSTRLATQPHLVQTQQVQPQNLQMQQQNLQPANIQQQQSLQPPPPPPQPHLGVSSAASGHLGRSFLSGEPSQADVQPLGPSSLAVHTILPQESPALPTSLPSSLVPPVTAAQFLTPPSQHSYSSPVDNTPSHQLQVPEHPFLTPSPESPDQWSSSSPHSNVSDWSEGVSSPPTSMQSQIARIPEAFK

Activity [1] [%] | IC50 [2] [µM] | Activity [3] [%] | IC50 [5] [µM] | IC50 (Prostaglandin E synthase) [µM] | Activity [6] [%] | Activity [7] [%] | IC50 (Presenilin-1 [8]) [µM] | EC50 (Presenilin-1 [9]) [µM] | IC50 [10] [µM] | inhibition at 24 h, 0.5 µM [11] [%] | IC50 (Gamma-secretase) [µM] | max activation [12] | EC50 [13] | Structure (SMILES) | cytotoxicity [4] [%]
66.3 | 0.5 | 72 | > 10 | 3.1 | 21 | 72.2 | 1.5 | 1.3 | > 10 | – | – | – | – | CCCC/C(=C\c1cc(OCCc2ccc(C(F)(F)F)cc2)ccc1OCc1ccc(C(F)(F)F)cc1)C(=O)O | > 50
– | – | – | – | – | – | – | – | – | – | > 75 | – | – | – | C[C@H](NC(=O)[C@@H](O)c1cc(F)cc(F)c1)C(=O)N[C@@H]1C(=O)N(C)c2ccccc2-c2ccccc21 | –
– | – | – | – | – | – | – | – | – | – | – | 307 | – | – | C[C@@H](C(=O)O)c1ccc(-c2ccccc2)c(F)c1 [TARENFLURBIL] | –
67.4 | 0.7 | – | > 10 | 9.2 | – | 91.7 | 4.6 | 2.1 | > 10 | – | – | inactive | Not Active | CCCC/C(=C\c1cc(OCc2cc3ccccc3s2)ccc1OCc1ccc(C(F)(F)F)cc1)C(=O)O | > 50
